From ChEMBL document CHEMBL1146180, “Synthesis and evaluation of [18F] labeled pyrimidine nucleosides for positron emission tomography imaging of herpes simplex virus 1 thymidine kinase gene expression” (J Med Chem, 2006)

Tests used:
[1] = Partition coefficient, log P at pH 7.4; format: physicochemical; conditions: octanol/water
Method in brief: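 Octanol/PBS shake-flask: 20 µL radiolabeled tracer in saline added to 0.5 mL each 1-octanol and PBS (pH 6.4, 7.0, 7.4, 8.4); vortexed 1 min, centrifuged 5 min; 20 µL of each layer weighed and 18F gamma-counted (400-550 keV). log P = log10(counts per g octanol / counts per g water).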

[2] = test system: RG2; experiment: Uptake in HSV1 thymidine kinase expressing rat RG2TK+ cells; format: ADME, cell-based
Method in brief: (§1)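 Paired time-course uptake over 120 min in HSV1-tk transduced RG2TK+ and wild-type RG2 cells. Medium held 18F tracer (10 kBq/mL) with [3H]TdR (3.7 kBq/mL) and [14C]FIAU (0.37 kBq/mL) as references. 18F gamma-counted at once, 3H/14C by liquid scintillation 24-36 h later. Net accumulation rate, (mL medium/min)/g cells, taken from slope of (dpm/g cells)/(dpm/mL medium) vs time and normalized to TdR.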

[3] = test system: RG2; experiment: Uptake in rat RG2 cells; format: ADME, cell-based; method in brief: as §1
[4] = test system: RG2; experiment: Ratio of uptake in rat RG2TK+ cells to RG2 cells; format: ADME, cell-based; method in brief: as §1

Row | logD [1] | Drug uptake [2] [µL/min/mg] | Drug uptake [3] [µL/min/mg] | Ratio [4] | SMILES
1 | 0.5 | 14 | -1 | – | CCCc1cn([C@@H]2O[C@H](CO)[C@@H](O)[C@@H]2[18F])c(=O)[nH]c1=O
2 | – | 22 | 3.2 | 6.9 | Nc1nc(=O)c2ncn(CCC(CO)C[18F])c2[nH]1 (stereo not drawn)
3 | – | 7.7 | 0.4 | 19 | Nc1nc(O)c2ncn(COC(CO)C[18F])c2n1 (stereo not drawn)
4 | 1.02 | 35 | -1 | – | O=c1[nH]c(=O)n([C@@H]2O[C@H](CO)[C@@H](O)[C@@H]2[18F])cc1/C=C/Br
5 | – | 290 | 0.53 | 550 | O=c1[nH]c(=O)n([C@@H]2O[C@H](CO)[C@@H](O)[C@@H]2F)cc1CC[18F]
6 | -0.1 | 274 | 48 | 5.7 | O=c1[nH][14c](=O)n([C@@H]2O[C@H](CO)[C@@H](O)[C@@H]2F)cc1I
7 | 0.03 | 51 | 4 | 13 | O=c1[nH]c(=O)n([C@@H]2O[C@H](CO)[C@@H](O)[C@@H]2[18F])cc1C(F)(F)F
